# Source: ChEMBL document CHEMBL2086252, “Syntheses and evaluation of anticonvulsant activity of novel branched alkyl carbamates” (J Med Chem, 2012)
# The source made the active and inactive calls. The calls are words filed in the database; no cut-off is given here.
# Key:
# [1] = Neurotoxicity in po dosed Sprague-Dawley albino rat assessed as minimal motor impairment by rotarod test; type: toxicity, organism-based; details: in vivo
# Procedure, shortened: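 Rats dosed orally; 4 rats per time point after dosing. Neurotoxicity was scored as motor impairment or sedation and reported as number of animals affected over number tested.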
# [2] = test system: Rattus norvegicus; assay: Anticonvulsant activity in po dosed Sprague-Dawley albino rat assessed as protection against maximal electroshock-induced seizures; type: functional
# Procedure, shortened: (§1)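 Quantitative testing: rats dosed orally or ip in MES and scMet tests, and mice dosed ip, including the 6 Hz (32 mA) psychomotor seizure test. ED50 and TD50 were reported in mg/kg with ranges in parentheses. Protective index was calculated as TD50/ED50.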
# [3] = test system: Rattus norvegicus; assay: Protective index, ratio of TD50 for po dosed Sprague-Dawley albino rat by rotarod test to ED50 for po dosed Sprague-Dawley albino rat by maximal electroshock seizures test; type: functional
# Procedure, shortened: (§2)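 Protective index calculated as TD50/ED50, with TD50 and ED50 taken from the same species and dosing route.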
# [4] = test system: Rattus norvegicus; assay: Anticonvulsant activity in po dosed Sprague-Dawley albino rat assessed as protection against subcutaneous metrazol-induced seizures; type: functional; procedure, shortened: as §1
# [5] = test system: Rattus norvegicus; assay: Protective index, ratio of TD50 for po dosed Sprague-Dawley albino rat by rotarod test to ED50 for po dosed Sprague-Dawley albino rat by subcutaneous metrazol seizures test; type: functional; procedure, shortened: as §2
# [6] = test system: Mus musculus; assay: Anticonvulsant activity in albino CF1 mouse assessed as protection against subcutaneous metrazol-induced seizures at 30 mg/kg, ip after 0.5 hrs; type: functional, organism-based; parameters: dose 30 mg/kg
# Procedure, shortened: (§3)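 Mice dosed ip at 30, 100 or 300 mg/kg, then tested 0.5 h and 4 h after administration in the MES or scMet test. Protection was recorded as animals protected over animals tested. Neurotoxicity was recorded as motor impairment or sedation, as animals affected over animals tested.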
# [7] = test system: Mus musculus; assay: Anticonvulsant activity in albino CF1 mouse assessed as protection against subcutaneous metrazol-induced seizures at 100 mg/kg, ip after 0.5 hrs; type: functional, organism-based; parameters: dose 100 mg/kg; procedure, shortened: as §3
# [8] = test system: Mus musculus; assay: Anticonvulsant activity in albino CF1 mouse assessed as protection against subcutaneous metrazol-induced seizures at 300 mg/kg, ip after 0.5 hrs; type: functional, organism-based; parameters: dose 300 mg/kg; procedure, shortened: as §3
# [9] = test system: Mus musculus; assay: Anticonvulsant activity in albino CF1 mouse assessed as protection against subcutaneous metrazol-induced seizures at 30 mg/kg, ip after 4 hrs; type: functional, organism-based; parameters: dose 30 mg/kg; procedure, shortened: as §3
# [10] = test system: Mus musculus; assay: Anticonvulsant activity in albino CF1 mouse assessed as protection against subcutaneous metrazol-induced seizures at 100 mg/kg, ip after 4 hrs; type: functional, organism-based; parameters: dose 100 mg/kg; procedure, shortened: as §3
# [11] = test system: Mus musculus; assay: Anticonvulsant activity in albino CF1 mouse assessed as protection against subcutaneous metrazol-induced seizures at 300 mg/kg, ip after 4 hrs; type: functional, organism-based; parameters: dose 300 mg/kg; procedure, shortened: as §3
# [12] = test system: Mus musculus; assay: Anticonvulsant activity in albino CF1 mouse assessed as protection against maximal electroshock-induced seizures at 30 mg/kg, ip after 0.5 hrs; type: functional, organism-based; parameters: dose 30 mg/kg; procedure, shortened: as §3
# [13] = test system: Mus musculus; assay: Anticonvulsant activity in albino CF1 mouse assessed as protection against maximal electroshock-induced seizures at 100 mg/kg, ip after 0.5 hrs; type: functional, organism-based; parameters: dose 100 mg/kg; procedure, shortened: as §3
# [14] = test system: Mus musculus; assay: Anticonvulsant activity in albino CF1 mouse assessed as protection against maximal electroshock-induced seizures at 300 mg/kg, ip after 0.5 hrs; type: functional, organism-based; parameters: dose 300 mg/kg; procedure, shortened: as §3
# [15] = test system: Mus musculus; assay: Anticonvulsant activity in albino CF1 mouse assessed as protection against maximal electroshock-induced seizures at 30 mg/kg, ip after 4 hrs; type: functional, organism-based; parameters: dose 30 mg/kg; procedure, shortened: as §3
# [16] = test system: Mus musculus; assay: Anticonvulsant activity in albino CF1 mouse assessed as protection against maximal electroshock-induced seizures at 100 mg/kg, ip after 4 hrs; type: functional, organism-based; parameters: dose 100 mg/kg; procedure, shortened: as §3
# [17] = test system: Mus musculus; assay: Anticonvulsant activity in albino CF1 mouse assessed as protection against maximal electroshock-induced seizures at 300 mg/kg, ip after 4 hrs; type: functional, organism-based; parameters: dose 300 mg/kg; procedure, shortened: as §3
# [18] = test system: Mus musculus; assay: Neurotoxicity in albino CF1 mouse assessed as minimal motor impairment at 30 mg/kg, ip after 0.5 hrs by rotarod test; type: toxicity, organism-based; parameters: dose 30 mg/kg, route intraperitoneal; details: in vivo; procedure, shortened: as §3
# [19] = test system: Mus musculus; assay: Neurotoxicity in albino CF1 mouse assessed as minimal motor impairment at 30 mg/kg, ip after 4 hrs by rotarod test; type: toxicity, organism-based; parameters: dose 30 mg/kg, route intraperitoneal; details: in vivo; procedure, shortened: as §3
# [20] = test system: Mus musculus; assay: Neurotoxicity in albino CF1 mouse assessed as minimal motor impairment at 100 mg/kg, ip after 4 hrs by rotarod test; type: toxicity, organism-based; parameters: dose 100 mg/kg, route intraperitoneal; details: in vivo; procedure, shortened: as §3
# [21] = test system: Mus musculus; assay: Neurotoxicity in albino CF1 mouse assessed as minimal motor impairment at 300 mg/kg, ip after 4 hrs by rotarod test; type: toxicity, organism-based; parameters: dose 300 mg/kg, route intraperitoneal; details: in vivo; procedure, shortened: as §3
# [22] = test system: Rattus norvegicus; assay: Anticonvulsant activity in Sprague-Dawley albino rat assessed as protection against maximal electroshock-induced seizures at 30 mg/kg, po after 1 hr; type: functional, organism-based; parameters: dose 30 mg/kg
# Procedure, shortened: (§4)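 Rats dosed orally. Anti-MES protection was scored as animals protected over animals tested at each time after dosing. Neurotoxicity was scored as motor impairment or sedation, as animals affected over animals tested.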
# [23] = test system: Rattus norvegicus; assay: Anticonvulsant activity in Sprague-Dawley albino rat assessed as protection against maximal electroshock-induced seizures at 30 mg/kg, po after 2 hrs; type: functional, organism-based; parameters: dose 30 mg/kg; procedure, shortened: as §4
# [24] = test system: Rattus norvegicus; assay: Anticonvulsant activity in Sprague-Dawley albino rat assessed as protection against maximal electroshock-induced seizures at 30 mg/kg, po after 4 hrs; type: functional, organism-based; parameters: dose 30 mg/kg; procedure, shortened: as §4
# [25] = test system: Rattus norvegicus; assay: Neurotoxicity in Sprague-Dawley albino rat assessed as minimal motor impairment at 30 mg/kg, po by rotarod test; type: toxicity, organism-based; parameters: dose 30 mg/kg, route oral; details: in vivo; procedure, shortened: as §4
# [26] = test system: Rattus norvegicus; assay: Anticonvulsant activity in Sprague-Dawley albino rat assessed as protection against pilocarpine-induced status epilepticus at 65 mg/kg, ip; type: functional, organism-based; parameters: dose 65 mg/kg
# Procedure, shortened: (§5)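 Pilocarpine status epilepticus model in rats. Number and severity of convulsive seizures were observed behaviourally.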
# [27] = test system: Rattus norvegicus; assay: Neurotoxicity in pilocarpine-induced status epilepticus Sprague-Dawley albino rat model assessed as minimal motor impairment at 100 mg/kg, ip after 0.25 hr by rotarod test; type: toxicity, organism-based; parameters: dose 100 mg/kg, route intraperitoneal; details: in vivo
# [28] = test system: Rattus norvegicus; assay: Neurotoxicity in pilocarpine-induced status epilepticus Sprague-Dawley albino rat model assessed as minimal motor impairment at 300 mg/kg, ip after 0.25 hr by rotarod test; type: toxicity, organism-based; parameters: dose 300 mg/kg, route intraperitoneal; details: in vivo
# Procedure, shortened: (§6)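 Rat pilocarpine status epilepticus model: test carbamate given at 0 or 30 min after the first observed Racine stage 3 motor seizure, which marks SE onset. Neurotoxicity was scored within the same model.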
# [29] = test system: Rattus norvegicus; assay: Neurotoxicity in pilocarpine-induced status epilepticus Sprague-Dawley albino rat model assessed as minimal motor impairment at 30 mg/kg, ip after 0.25 hr by rotarod test; type: toxicity, organism-based; parameters: dose 30 mg/kg, route intraperitoneal; details: in vivo; procedure, shortened: as §6
# [30] = test system: Rattus norvegicus; assay: Neurotoxicity in pilocarpine-induced status epilepticus Sprague-Dawley albino rat model assessed as minimal motor impairment at 100 mg/kg, ip after 0.5 hrs by rotarod test; type: toxicity, organism-based; parameters: dose 100 mg/kg, route intraperitoneal; details: in vivo
# [31] = test system: Rattus norvegicus; assay: Neurotoxicity in pilocarpine-induced status epilepticus Sprague-Dawley albino rat model assessed as minimal motor impairment at 300 mg/kg, ip after 0.5 hrs by rotarod test; type: toxicity, organism-based; parameters: dose 300 mg/kg, route intraperitoneal; details: in vivo; procedure, shortened: as §6
# [32] = test system: Rattus norvegicus; assay: Neurotoxicity in pilocarpine-induced status epilepticus Sprague-Dawley albino rat model assessed as minimal motor impairment at 30 mg/kg, ip after 0.5 hrs by rotarod test; type: toxicity, organism-based; parameters: dose 30 mg/kg, route intraperitoneal; details: in vivo; procedure, shortened: as §6
# [33] = test system: Rattus norvegicus; assay: Neurotoxicity in pilocarpine-induced status epilepticus Sprague-Dawley albino rat model assessed as minimal motor impairment at 300 mg/kg, ip after 1 hr by rotarod test; type: toxicity, organism-based; parameters: dose 300 mg/kg, route intraperitoneal; details: in vivo; procedure, shortened: as §6
# [34] = test system: Rattus norvegicus; assay: Neurotoxicity in pilocarpine-induced status epilepticus Sprague-Dawley albino rat model assessed as minimal motor impairment at 30 mg/kg, ip after 1 hr by rotarod test; type: toxicity, organism-based; parameters: dose 30 mg/kg, route intraperitoneal; details: in vivo; procedure, shortened: as §6
# [35] = test system: Rattus norvegicus; assay: Neurotoxicity in pilocarpine-induced status epilepticus Sprague-Dawley albino rat model assessed as minimal motor impairment at 100 mg/kg, ip after 2 hrs by rotarod test; type: toxicity, organism-based; parameters: dose 100 mg/kg, route intraperitoneal; details: in vivo
# [36] = test system: Rattus norvegicus; assay: Neurotoxicity in pilocarpine-induced status epilepticus Sprague-Dawley albino rat model assessed as minimal motor impairment at 300 mg/kg, ip after 2 hrs by rotarod test; type: toxicity, organism-based; parameters: dose 300 mg/kg, route intraperitoneal; details: in vivo; procedure, shortened: as §6
# [37] = test system: Rattus norvegicus; assay: Neurotoxicity in pilocarpine-induced status epilepticus Sprague-Dawley albino rat model assessed as minimal motor impairment at 30 mg/kg, ip after 2 hrs by rotarod test; type: toxicity, organism-based; parameters: dose 30 mg/kg, route intraperitoneal; details: in vivo; procedure, shortened: as §6
# [38] = test system: Rattus norvegicus; assay: Neurotoxicity in pilocarpine-induced status epilepticus Sprague-Dawley albino rat model assessed as minimal motor impairment at 100 mg/kg, ip after 4 hrs by rotarod test; type: toxicity, organism-based; parameters: dose 100 mg/kg, route intraperitoneal; details: in vivo
# [39] = test system: Rattus norvegicus; assay: Neurotoxicity in pilocarpine-induced status epilepticus Sprague-Dawley albino rat model assessed as minimal motor impairment at 300 mg/kg, ip after 4 hrs by rotarod test; type: toxicity, organism-based; parameters: dose 300 mg/kg, route intraperitoneal; details: in vivo; procedure, shortened: as §6
# [40] = test system: Rattus norvegicus; assay: Neurotoxicity in pilocarpine-induced status epilepticus Sprague-Dawley albino rat model assessed as minimal motor impairment at 30 mg/kg, ip after 4 hrs by rotarod test; type: toxicity, organism-based; parameters: dose 30 mg/kg, route intraperitoneal; details: in vivo; procedure, shortened: as §6
# [41] = test system: Rattus norvegicus; assay: Anticonvulsant activity in ip dosed Sprague-Dawley albino rat assessed as protection against pilocarpine-induced status epilepticus after 0.5 hrs; type: functional; procedure, shortened: as §5
structure (smiles),measurement,setting,value
NC(=O)OC[C@@H](O)c1ccccc1Cl [CARISBAMATE],TD50,[1],137 mg/kg
same,ED50,[2],8 mg/kg
same,Ratio TD50/ED50,[3],18
same,ED50,[4],58 mg/kg
same,Ratio TD50/ED50,[5],2.4
CCC(C)C(CC)COC(N)=O (racemic),TD50,[1],291 mg/kg
same,Activity,[6],inactive
same,Activity,[7],Active
same,Activity,[8],Active
same,Activity,[9],inactive
same,Activity,[10],inactive
same,Activity,[11],inactive
same,Activity,[12],inactive
same,Activity,[13],Active
same,Activity,[14],Active
same,Activity,[15],inactive
same,Activity,[16],inactive
same,Activity,[17],inactive
same,Activity,[18],Non-toxic
same,Activity,[19],Non-toxic
same,Activity,[20],Non-toxic
same,Activity,[21],Non-toxic
same,Activity,[22],inactive
same,Activity,[23],inactive
same,Activity,[24],inactive
same,Activity,[25],Non-toxic
same,ED50,[2],52 mg/kg
same,Ratio TD50/ED50,[3],5.5
same,ED50,[4],68 mg/kg
same,Ratio TD50/ED50,[5],4.3
same,Activity,[26],Active
same,Activity,[27],Toxic
same,Activity,[28],Toxic
same,Activity,[29],Non-toxic
same,Activity,[30],Toxic
same,Activity,[31],Toxic
same,Activity,[32],Non-toxic
same,Activity,[33],Toxic
same,Activity,[34],Non-toxic
same,Activity,[35],Toxic
same,Activity,[36],Non-toxic
same,Activity,[37],Toxic
same,Activity,[38],Toxic
same,Activity,[39],Non-toxic
same,Activity,[40],Toxic
same,ED50,[41],96 mg/kg
same,ED97,[41],174 mg/kg
NC(=O)OCC(COC(N)=O)c1ccccc1 [FELBAMATE],TD50,[1],> 500 mg/kg
same,ED50,[2],25 mg/kg
same,Ratio TD50/ED50,[3],20
same,ED50,[4],> 250 mg/kg
same,Ratio TD50/ED50,[5],>2
